The source of these data is ChEMBL document CHEMBL4229369, “Design, synthesis and antitubercular evaluation of benzothiazinones containing a piperidine moiety” (Eur J Med Chem, 2018).

The test system of data set [1] is Mycobacterium tuberculosis. As to the kind of experiment: Antitubercular activity against Mycobacterium tuberculosis H37Rv ATCC27395 after 7 days by Alamar blue assay. The class given is functional. The conditions noted are these: 168 h. The gist of the method: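 Inoculum grown to late log phase in Middlebrook 7H9 with 0.2% glycerol, 0.05% Tween 80 and 10% ADC, then washed in PBS, filtered through 8 µm to remove clumps and frozen at -80 °C. Twofold compound dilutions in 7H9-ADC-TG with 2 × 10⁵ CFU per well, 37 °C. Alamar blue and Tween 80 added on day 7, read after 16-24 h (ex 530/em 590 nm). MIC is the lowest concentration giving ≥90% fluorescence reduction versus bacterium-only controls.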

The nature of data set [2]: MRT in ICR mouse at 50 mg/kg, po administered as single dose by HPLC analysis. In kind it is ADME, organism-based. The conditions noted are these: in vivo. The gist of the method:
(§1)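 SPF female ICR mice (20-25 g), fasted overnight, 3 per group; single oral dose 50 mg/kg as suspension in 0.5% CMC. Jugular vein blood at 0.25, 0.5, 1, 2, 4, 6, 8 and 24 h; serum stored at −20 °C, protein removed with acetonitrile, supernatant dried, redissolved in acetonitrile and analysed by HPLC. Parameters derived directly from the experimental data.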

Data set [3] is described as follows: AUC (0 to infinity) in ICR mouse at 50 mg/kg, po administered as single dose by HPLC analysis. The class given is ADME, organism-based. On the set-up: dose 50 mg/kg, route oral, time infinity. The conditions noted are these: in vivo. The procedure, abridged: as §1
Data set [4] in a line: Cmax in ICR mouse at 50 mg/kg, po administered as single dose by HPLC analysis. In kind it is ADME, organism-based. Also noted: dose 50 mg/kg, route oral. The conditions noted are these: in vivo. The procedure, abridged:
as §1

Data set [5] in a line: Half life in ICR mouse at 50 mg/kg, po administered as single dose by HPLC analysis. In kind it is ADME, organism-based. The conditions noted are these: in vivo. The procedure, abridged: as §1
A short description of data set [6]: Tmax in ICR mouse at 50 mg/kg, po administered as single dose by HPLC analysis. In kind it is ADME, organism-based. The conditions noted are these: in vivo. The procedure, abridged: as §1

Structures are written as SMILES. In brackets after ≈: the same amount, converted by molar mass.

In data set [1], `O=c1nc(N2CCC(CN3CCCC3)CC2)sc2c([N+](=O)[O-])cc(C(F)(F)F)cc12` returned an MIC90 of 3.58 µg/mL (≈ 8.09 µM).
With `CC1CCN(CC2CCN(c3nc(=O)c4cc(C(F)(F)F)cc([N+](=O)[O-])c4s3)CC2)CC1`, in data set [1], the MIC90 worked out at 0.488 µg/mL (≈ 1.04 µM).
Molecule `O=c1nc(N2CCC(CN3CCC4(CC3)OCCO4)CC2)sc2c([N+](=O)[O-])cc(C(F)(F)F)cc12` showed an MIC90 in data set [1] of 3.71 µg/mL (≈ 7.21 µM).
Take `CN(C1CCCCC1)C1CCN(c2nc(=O)c3cc(C(F)(F)F)cc([N+](=O)[O-])c3s2)CC1`: in data set [1], the MIC90 amounted to 0.973 µg/mL (≈ 2.07 µM).
Still for that read-out and setting: the result for `O=c1nc(N2CCC(CN3CCCCC3)CC2)sc2c([N+](=O)[O-])cc(C(F)(F)F)cc12` reads 0.481 µg/mL (≈ 1.05 µM); that for `CCN(CC)CC1CCN(c2nc(=O)c3cc(C(F)(F)F)cc([N+](=O)[O-])c3s2)CC1`, 1.82 µg/mL (≈ 4.11 µM).
In turn, `CC1CCCCN1CC1CCN(c2nc(=O)c3cc(C(F)(F)F)cc([N+](=O)[O-])c3s2)CC1` (stereo unspecified) showed an MIC90 in data set [1] of 1.92 µg/mL (≈ 4.08 µM).
Same read-out and setting: the same measure for `O=c1nc(N2CCC(NC3CCCCC3)CC2)sc2c([N+](=O)[O-])cc(C(F)(F)F)cc12`: 0.959 µg/mL (≈ 2.1 µM); for `O=c1nc(N2CCN(CC3CCCCC3)CC2)sc2c([N+](=O)[O-])cc(C(F)(F)F)cc12` [MACOZINONE]: below 0.016 µg/mL.
`CO[C@H]1/C=C/O[C@@]2(C)Oc3c(C)c(O)c4c(O)c(c(/C=N/N5CCN(C)CC5)c(O)c4c3C2=O)NC(=O)/C(C)=C\C=C\[C@H](C)[C@H](O)[C@@H](C)[C@@H](O)[C@@H](C)[C@H](OC(C)=O)[C@@H]1C` [RIFAMPIN] displayed an MIC90 in data set [1] of 0.084 µg/mL (≈ 0.102 µM).
In turn, `NNC(=O)c1ccncc1` [ISONIAZID] had an MIC90 in data set [1] of 0.037 µg/mL (≈ 0.27 µM).
With `CC1CCCN(CC2CCN(c3nc(=O)c4cc(C(F)(F)F)cc([N+](=O)[O-])c4s3)CC2)C1` (stereo unspecified), the MIC90 in data set [1] is 0.241 µg/mL (≈ 0.512 µM). Compared with the last molecule, the MIC90 is about 6.5-fold higher.
On the same count and under the same terms, the same measure for `CN1CCN(CC2CCN(c3nc(=O)c4cc(C(F)(F)F)cc([N+](=O)[O-])c4s3)CC2)CC1`: 7.84 µg/mL (≈ 16.6 µM).
For `O=c1nc(N2CCC(CN3CCC(C(F)(F)F)CC3)CC2)sc2c([N+](=O)[O-])cc(C(F)(F)F)cc12`, in data set [2], the MRT was 4.26 h. In addition, the AUC(0-inf) in data set [3] worked out at 2490 ng·h/mL. For the same molecule, in data set [4], the Cmax is 1160 ng/mL. This molecule showed a half-life in data set [5] of 3.3 h. The MIC90 in data set [1] was below 0.016 µg/mL. Also, the Tmax in data set [6] was 0.25 h.
`O=c1nc(N2CCC(CN3CCCCCC3)CC2)sc2c([N+](=O)[O-])cc(C(F)(F)F)cc12` showed an MIC90 in data set [1] of 1.32 µg/mL (≈ 2.81 µM).
The molecule `O=c1nc(N2CCC(CN3CCC(O)CC3)CC2)sc2c([N+](=O)[O-])cc(C(F)(F)F)cc12` gave an MIC90 in data set [1] of 1.96 µg/mL (≈ 4.15 µM).

The term MIC90 denotes an inhibitory concentration at the 90% level, which refers to growth in some studies and to a panel of isolates in others. Broadly, the MRT is a mean duration of stay, worked out from the concentration-time curve. Usually AUC(0-inf) stands for total exposure, with the tail of the curve extrapolated. Higher therefore signals high exposure. A word on the Cmax: it is the peak of the concentration-time curve. Broadly, the half-life is how long it takes for the measured level to halve. By Tmax is commonly meant the time at which the peak concentration occurs.
